According to PubChem BioAssay:
Calls of active or inactive are those of the source.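 The calls were made as follows, unless noted: active = GFP response above 150% of the DMSO level; inconclusive = fewer than 70 events counted for a yeast strain; inactive = the rest.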

Experiments:
[1] = RPL19A-GFP modulators, yeast TOR pathway, confirmation, cell-based, S. cerevisiae, flow cytometry, cherry picks, mother/daughter gates (AID 2270;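 active = GFP response below 50% of the DMSO control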); details: S. cerevisiae RPL19A-GFP strain, 3 h, at 10 µM, stronger effect = lower value, 100 = same GFP as DMSO wells
[2] = LAP4-GFP expression modulators in yeast, confirmation, cell-based, cherry picks, flow cytometry, mother/daughter gates (AID 2271;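 active = GFP response above 150% of the DMSO control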;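 also: ratio of sample to DMSO plate mean so 100% equals DMSO level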); details: S. cerevisiae LAP4-GFP strain, 3 h, at 10 µM, stronger effect = higher value, 100 means same as DMSO control
Summary of the method: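 System: GFP-fusion yeast strain | Input: Yeast cells seeded at OD600 of 0.2 | Technique: HT flow cytometry, GFP fluorescence channel | Read-out: % GFP response vs DMSO | Dosing: Single test-compound dose, 10 µM final | Controls: Positive rapamycin (400 ng/mL), negative DMSO | Times: 3 h treatment at 30 °C with rotation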

[3] = modulators of MEP2-GFP levels in yeast, confirmation, S. cerevisiae, flow cytometry GFP, cherry picks (AID 2272;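 active = GFP response above 150% of the DMSO control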;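 also: ratio of well signal to plate DMSO mean so 100% equals DMSO level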); details: S. cerevisiae MEP2-GFP strain, 3 h, at 10 µM, stronger effect = higher value
[4] = AGP1-GFP expression modulators, hit retest, confirmation, cell-based, flow cytometry, S. cerevisiae, cherry picks (AID 2273);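 also: median GFP channel fluorescence over the whole cell population gate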; details: S. cerevisiae AGP1-GFP strain, 3 h, at 10 µM
[5] = modulators of CIT2-GFP expression in yeast, confirmation, S. cerevisiae, GFP fusion, cherry picks, mother/daughter gates (AID 2274); details: S. cerevisiae CIT2-GFP strain, flow cytometry, 3 h, at 10 µM, stronger effect = higher value
[6] = measured here: daughter cell gate
[7] = measured here: mother cell gate
[8] = measured here: daughter cell gate response
[9] = measured here: mother cell gate response

Structure (SMILES)	GFP response vs DMSO [1]	GFP response vs DMSO [1, 6] [%]	GFP response vs DMSO [1, 7] [%]	GFP response relative to DMSO [2]	GFP response relative to DMSO [2, 8] [%]	GFP response relative to DMSO [2, 9] [%]	GFP response vs DMSO [3]	GFP response, % of DMSO [4]	GFP response, % of DMSO [5]	GFP response, % of DMSO [5, 6] [%]	GFP response, % of DMSO [5, 7] [%]
Oc1ccc(C2Nc3cccc4cccc(c34)N2)cc1	99% (inactive)	99.2	99.4	107% (inactive)	105	111	97.8% (inactive)	98.7% (inactive)	100% (inactive)	98.1	102
Cc1cc(C)c(S(=O)(=O)NCC23C=CC(O2)C2C(=O)N(c4ccccc4)C(=O)C23)c(C)c1 (stereo unspecified)	102% (inactive)	103	103	105% (inactive)	105	108	102% (inactive)	100% (inactive)	104% (inactive)	101	105
CCCc1[nH]nc2c1C(c1ccc(OCCN3CCOCC3)c(OCC)c1)C(C#N)=C(N)O2 (stereo unspecified)	98.4% (inactive)	98.4	98.9	90.2% (inactive)	95.6	91.1	97.8% (inactive)	97.8% (inactive)	107% (inactive)	105	108
CCN(CC)c1ccc(/C=C2\SC(=O)N(C(C)C)C2=O)o1	99.6% (inactive)	99.8	96.5	117% (inactive)	116	117	132% (inactive)	105% (inactive)	112% (inactive)	115	110
C/C(=N\NC(=O)COc1ccccc1-c1ccccc1)c1ccccn1	101% (inactive)	99.1	102	145% (inactive)	136	162	96.6% (inactive)	94.5% (inactive)	102% (inactive)	106	97.7
COC(=O)CCS(=O)(=O)c1nc(-c2ccccc2)cc(C(F)(F)F)n1	100% (inactive)	102	95.8	168% (active)	161	170	136% (inactive)	130% (inactive)	102% (inactive)	110	93.7
COc1cccc(CC(=O)OC(C)C(=O)Nc2ncc(Cl)cc2Cl)c1 (stereo unspecified)	101% (inactive)	99.8	101	96.2% (inactive)	97.2	97.2	102% (inactive)	91.1% (inactive)	97.8% (inactive)	98.1	95.5
N#Cc1ccc(Sc2ccccn2)c([N+](=O)[O-])c1	102% (inactive)	101	102	102% (inactive)	105	103	102% (inactive)	97.8% (inactive)	104% (inactive)	99.7	105
O=C(COC(=O)/C=C/c1cccs1)Nc1nc(-c2ccccc2)cs1	101% (inactive)	99.9	99.7	102% (inactive)	101	101	105% (inactive)	93.3% (inactive)	99.7% (inactive)	99.1	98.5
Cc1ccn2c(NC(=O)c3ccco3)c(-c3ccccc3)nc2c1	98.6% (inactive)	100	96.6	96.7% (inactive)	96	96.1	107% (inactive)	94.8% (inactive)	103% (inactive)	103	101
O=C1/C(=C/c2ccccn2)COc2ccccc21	94.2% (inactive)	96.4	91.2	135% (inactive)	130	134	110% (inactive)	95.5% (inactive)	94.4% (inactive)	99.3	88.2
COc1ccc(CC2=C(O)c3ccccc3C(=O)C2=O)cc1	95.1% (inactive)	91.3	96.1	129% (inactive)	113	135	97.2% (inactive)	97% (inactive)	80.6% (inactive)	81.6	80.4
COC(=O)c1ccc(/C=C/C(=O)c2ccc(OC)cc2)cc1	99.9% (inactive)	97.8	101	114% (inactive)	108	111	104% (inactive)	94.9% (inactive)	99.3% (inactive)	100	99.1
Cc1cc(=O)oc2c(C(=O)/C=C\c3cccs3)c(O)ccc12	98% (inactive)	100	95.3	145% (inactive)	136	154	107% (inactive)	101% (inactive)	95.9% (inactive)	99.2	91.9
CCOC(=O)C(=Cc1ccc(F)cc1)C(=O)OCC	101% (inactive)	101	100	107% (inactive)	102	111	100% (inactive)	96.7% (inactive)	93.9% (inactive)	94.8	92.3
Oc1c(CN2CCCCC2)cc(Br)c2cccnc12	106% (inactive)	103	105	208% (active)	181	208	118% (inactive)	96.7% (inactive)	102% (inactive)	104	91
O=c1c(-c2ccc(Cl)cc2)[n+]([O-])c2ccccc2n1O	103% (inactive)	102	103	193% (active)	141	177	112% (inactive)	93% (inactive)	92.1% (inactive)	90.9	91
CS/C(N)=N/N=C/c1ccc2c(c1)OCO2	97.8% (inactive)	98.9	97.7	106% (inactive)	102	108	100% (inactive)	102% (inactive)	103% (inactive)	103	102
CN1CCN(C(c2ccc(C(F)(F)F)cc2)c2ccc3cccnc3c2O)CC1 (stereo unspecified)	93.6% (inactive)	87.3	86.7	216% (active)	190	218	109% (inactive)	87.4% (inactive)	97.3% (inactive)	95.6	94.4
O=c1c2c(-c3cccs3)csc2ncn1/N=C/c1ccccn1	98.4% (inactive)	95.2	96.5	119% (inactive)	112	121	99% (inactive)	99.2% (inactive)	91.5% (inactive)	92	89.5
Cc1cc(=O)oc2cc(OC(C)C(=O)NC3CCCC3)ccc12 (stereo unspecified)	102% (inactive)	100	102	95.7% (inactive)	94.2	95.2	101% (inactive)	105% (inactive)	95.9% (inactive)	93.8	95.6
O=C(O)c1ccn2c(C(=O)c3ccc(Cl)cc3)c(-c3ccccc3)cc2c1	96.2% (inactive)	92.3	99.8	114% (inactive)	107	115	104% (inactive)	94.7% (inactive)	92.1% (inactive)	89	92.1
Cc1ccc(-c2csc(NC(=O)c3cccs3)n2)cc1	98.8% (inactive)	93.9	99.6	105% (inactive)	99.1	107	112% (inactive)	98% (inactive)	94.4% (inactive)	90.2	94.4
CCOC(=O)Cc1csc(NC(=O)c2sc3nc4ccc(C)cc4cc3c2N)n1	98.8% (inactive)	98.1	100	91.4% (inactive)	91	95.2	102% (inactive)	96.7% (inactive)	92.6% (inactive)	94.8	92.3
COCCNC(=O)c1ccccc1-c1nc(-c2ccccc2Cl)no1	98% (inactive)	97.1	98.9	101% (inactive)	99.2	99.3	105% (inactive)	96% (inactive)	105% (inactive)	105	103
O=C1c2ccccc2C(=O)N1OS(=O)(=O)c1ccc(F)cc1	74% (inactive)	89.4	61.9	127% (inactive)	129	129	103% (inactive)	102% (inactive)	121% (inactive)	103	99.7
